The source made the active and inactive calls. The calls are words filed in the database; no cut-off is given here.
Columns and labels:
[1] = test system: Trypanosoma brucei; test: Antitrypanosomal activity against Trypanosoma brucei Lister 427 assessed as parasite growth inhibition measured after 72 hrs by SYBER green staining based multilabel reader analysis; format: functional, organism-based; settings: Lister 427, 72 h
Procedure, shortened: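 Bloodstream-form T. b. brucei Lister 427 were screened first at 4 μM, and compounds giving >50% growth inhibition went on to eight-point dose-response. Viability was read by SYBR green after 72 h, giving EC50. At least three assay replicates were run, each in duplicate, reported as mean ± SD.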

[2] = test system: HEK293; test: Cytotoxicity against human HEK293 cells assessed as reduction in cell viability at 20 uM measured after 48 hrs by resazurin reagent based multilabel reader analysis; format: toxicity; settings: hek293, 48 h
[3] = Selectivity index, ratio of CC50 for cytotoxicity against human HEK293 cells to EC50 for antitrypanosomal activity against Trypanosoma brucei Lister 427; format: toxicity, cell-based; settings: read-out: Ratio CC50/EC50
[4] = test system: Trypanosoma brucei; test: Antitrypanosomal activity against Trypanosoma brucei Lister 427 assessed as time required to kill the parasite at 0.5 to 2 uM by hemocytometer cell counting analysis; format: functional; settings: dose 0.5-2 µM
Procedure, shortened: (§1)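 Time-to-kill on bloodstream-form Lister 427 parasites. Test compound was used at 1, 2 and 4 μM, and pentamidine at 0.5, 1 and 2 μM. Parasites were counted over time by hemocytometer, with counts normalized to a DMSO negative control. Three replicates, mean ± SD.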

[5] = test system: Trypanosoma brucei; test: Antitrypanosomal activity against Trypanosoma brucei Lister 427 assessed as time required to kill the parasite at 2 to 4 uM by hemocytometer cell counting analysis; format: functional; settings: dose 2-4 µM; procedure, shortened: as §1
[6] = test system: Trypanosoma brucei; test: Antitrypanosomal activity against Trypanosoma brucei Lister 427 assessed as time required to kill the parasite at 1 to 4 uM by hemocytometer cell counting analysis; format: functional; settings: dose 1-4 µM; procedure, shortened: as §1
[7] = test system: Trypanosoma brucei; test: Antitrypanosomal activity against Trypanosoma brucei Lister 427 assessed as parasite growth inhibition at 1 uM measured for 6 to 48 hrs by SYBER green staining based multilabel reader analysis; format: functional, organism-based; settings: time 6-48 hrs
Procedure, shortened: (§2)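 Washout test on bloodstream-form Lister 427 trypanosomes to tell trypanocidal from trypanostatic action. Compound at 1, 2 or 4 μM was incubated for 6, 4 or 2 h respectively, and the parasites were then washed three times. Regrowth and division were monitored for a further 48 h.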

[8] = test system: Trypanosoma brucei; test: Antitrypanosomal activity against Trypanosoma brucei Lister 427 assessed as parasite growth inhibition at 4 uM measured for 2 to 48 hrs by SYBER green staining based multilabel reader analysis; format: functional, organism-based; settings: time 2-48 hrs; procedure, shortened: as §2
[9] = test system: Trypanosoma brucei; test: Antitrypanosomal activity against Trypanosoma brucei Lister 427 assessed as parasite growth inhibition at 2 uM measured for 4 to 48 hrs by SYBER green staining based multilabel reader analysis; format: functional, organism-based; settings: time 4-48 hrs; procedure, shortened: as §2

| SMILES | EC50 [1] [µM] | CC50 [2] [µM] | further results |
| --- | --- | --- | --- |
| Cc1ccc(CCC(O)CCc2ccc(C)cc2)cc1 | > 4 | > 20 | – |
| COc1ccc(/C=C/C(=O)/C=C/c2ccc(O)c(O)c2)cc1 | 0.41 | 6.61 | – |
| OC(CCc1ccccc1Cl)CCc1ccccc1Cl | > 4 | > 20 | – |
| O=C1/C(=C/c2ccccc2F)CNC/C1=C\c1ccccc1F | 0.2 | 3.58 | – |
| O=C(/C=C/c1ccccc1Cl)/C=C/c1ccccc1Cl | 0.31 | 4.27 | selectivity ratio [3]: > 10 |
| COc1cc(/C=C/C(=O)/C=C/c2cc(OC)c(OC)c(OC)c2)cc(OC)c1OC | 0.36 | 0.3 | – |
| O=C(/C=C/c1cccc(O)c1)CC(=O)/C=C/c1cccc(O)c1 | 3.29 | 6.73 | – |
| COc1cc(/C=C/C(=O)/C=C/c2ccc(O)c(OC)c2)ccc1O | 0.84 | 9.74 | – |
| N=C(N)c1ccc(OCCCCCOc2ccc(C(=N)N)cc2)cc1 [PENTAMIDINE] | 0.012 | > 4 | Time [4]: >30 h |
| Cc1ccc(CCC(=O)CCc2ccc(C)cc2)cc1 | > 4 | > 20 | – |
| O=C(/C=C/c1ccc(F)cc1)/C=C/c1ccc(F)cc1 | 1.42 | 7.64 | – |
| O=C(/C=C/c1ccccc1)CC(=O)/C=C/c1ccccc1 | > 4 | > 20 | – |
| COc1ccc(CCC(O)CCc2ccc(OC)c(OC)c2)cc1OC | > 4 | > 20 | – |
| COc1cc(/C=C/C(=O)CC(=O)/C=C/c2ccc(O)c(OC)c2)ccc1O [CURCUMIN] | 1.78 | 5.56 | – |
| O=C(CCc1ccccc1Cl)CCc1ccccc1Cl | > 4 | > 20 | – |
| COc1ccc(/C=C/C(=O)/C=C/c2ccc(OC)cc2)cc1 | > 4 | > 20 | – |
| O=C(/C=C/c1ccc(Cl)c(Cl)c1)CC(=O)/C=C/c1ccc(Cl)c(Cl)c1 | > 4 | > 20 | – |
| O=C(CCc1cccc(Br)c1)CCc1cccc(Br)c1 | > 4 | > 20 | – |
| COc1ccc(/C=C/C(=O)/C=C/c2ccccc2)cc1 | > 4 | 5.49 | – |
| COc1ccc(CCC(=O)CCc2ccc(OC)c(OC)c2)cc1OC | > 4 | > 20 | – |
| COc1ccc(/C=C/C(=O)/C=C/c2ccc(OC)c(OC)c2)cc1OC | 0.42 | 4.55 | selectivity ratio [3]: > 10 |
| COc1cc(/C=C/C(=O)/C=C/c2ccccc2)ccc1O | 0.66 | 5.63 | – |
| COc1cc(/C=C/C(=O)CC(=O)/C=C/c2cc(OC)c(OC)c(OC)c2)cc(OC)c1OC | 3.99 | – | – |

| SMILES | EC50 [1] [µM] | CC50 [2] [µM] | further results |
| --- | --- | --- | --- |
| COc1cccc(/C=C/C(=O)/C=C/c2cccc(OC)c2)c1 | > 4 | > 20 | – |
| COc1cc(/C=C/C(=O)/C=C/c2cc(OC)cc(OC)c2)cc(OC)c1 | 0.24 | 1.45 | – |
| O=C(/C=C/c1ccccc1)/C=C/c1ccc(Br)cc1 | 2.33 | 7.05 | – |
| O=C(/C=C/c1ccccc1)/C=C/c1ccc(Cl)c(Cl)c1 | 2.15 | 11.3 | – |
| Cc1ccc(/C=C/C(=O)/C=C/c2ccc(C)cc2)cc1 | > 4 | > 20 | – |
| Cc1ccc(/C=C/C(=O)/C=C/c2ccccc2)cc1 | 3.74 | – | – |
| COc1cc(/C=C2\CCC/C(=C\c3cc(OC)cc(OC)c3)C2=O)cc(OC)c1 | > 4 | 3.7 | – |
| COc1cccc(/C=C/C(=O)CC(=O)/C=C/c2cccc(OC)c2)c1 | > 4 | > 20 | – |
| O=C(/C=C/c1ccccc1)/C=C/c1ccc(O)cc1 | 1.25 | 5.85 | – |
| OC(CCc1cccc(Br)c1)CCc1cccc(Br)c1 | > 4 | > 20 | – |
| O=C(/C=C/c1ccccc1)/C=C/c1ccc(O)c(O)c1 | 0.37 | 5.54 | – |
| COc1cc(CCC(O)CCc2cc(OC)c(OC)c(OC)c2)cc(OC)c1OC | > 4 | > 20 | – |
| CN(C)c1ccc(/C=C/C(=O)/C=C/c2ccccc2)cc1 | > 4 | 9.79 | – |
| O=C(/C=C/c1ccccc1)/C=C/c1ccc(Cl)cc1 | 1.93 | > 20 | – |
| COc1cc(CCC(=O)CCc2cc(OC)c(OC)c(OC)c2)cc(OC)c1OC | > 4 | > 20 | – |
| O=C(/C=C/c1ccccc1)/C=C/c1cccc([N+](=O)[O-])c1 | 0.2 | 2.88 | Time [5]: <6 h; Time [6]: <24 h; Activity [7]: Active; Activity [8]: Active; Activity [9]: Active |
| COc1ccc(/C=C/C(=O)CC(=O)/C=C/c2ccc(OC)cc2OC)c(OC)c1 | > 4 | – | – |
| O=C(/C=C/c1ccccc1)/C=C/c1ccc(C(F)(F)F)cc1 | 2.51 | > 20 | – |
| O=C(/C=C/c1ccccc1)/C=C/c1cccc(O)c1 | 0.29 | 5.79 | – |
| O=C(/C=C/c1cccc(Br)c1)/C=C/c1cccc(Br)c1 | > 4 | > 20 | – |
| O=C(/C=C/c1ccc(C(F)(F)F)cc1)CC(=O)/C=C/c1ccc(C(F)(F)F)cc1 | > 4 | > 20 | – |
| COc1ccc(/C=C/C(=O)CC(=O)/C=C/c2ccc(OC)c(OC)c2)cc1OC [TETRAMETHOXYCURCUMIN] | > 4 | > 20 | – |

From ChEMBL document CHEMBL5236663, “Structure-activity relationship of dibenzylideneacetone analogs against the neglected disease pathogen, Trypanosoma brucei” (Bioorg Med Chem Lett, 2023)
